Assay outcomes deposited in PubChem BioAssay by Broad Institute.
Dyrk1A ADPGlo: blocks rat Dyrk1A kinase activity; Q63470; ADP-Glo luminescence, NFATc1 peptide; inhibition, % at 12.5 µM; 310,000 compounds, 0.43% hits; AID 504441; in the data active = inhibition above about 50%
ARNT TACC3 PPI: disruptors of human ARNT/TACC3 interaction. inhibition, % at 9.99 µM. Q9Y6A5. AlphaScreen His-ARNT PAS-B/GST-TACC3 binding, luminescence; TACC3 fragment carries E629A point mutation. AID 623870. 390,000 compounds, 0.66% hits;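 active = mean inhibition of replicates at least 50% and at least half of replicates each reaching 50%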
CAL PDZ FP-1: blocks peptide binding to human CAL PDZ domain; Q9HD26; purified CAL PDZ, TMR-peptide fluorescence polarization, 1 h; inhibition, % at 20 µM; 330,000 compounds, 0.02% hits;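 active = highest replicate inhibition of at least 40%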
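System: purified tagged CAL PDZ domain construct (CerCALP). Schedule: 1 h incubation at room temperature before polarization reading. Medium: 25 mM sodium phosphate pH 7.4, 150 mM NaCl, TCEP, IgG, Thesit. Read-out: percent inhibition from loss of millipolarization. Measured by: FP readout, S and P plane fluorescence. Probe or stimulus: fluorescent TMR peptide probe.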
CAL PDZ FP-2: blocks peptide binding to the human CAL PDZ domain; 300,000 compounds, 0.92% hits; Q9HD26; AID 602252; inhibition, % at 24.9 µM; purified CAL PDZ, TMR-peptide fluorescence polarization, 1 h;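 active = mean inhibition of at least 30% with at least half of replicates also reaching 30%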
ADP-Glo artifact: counter-screen for Dyrk1A inhibitors: ADP-Glo luciferase artifacts | ADP-Glo luciferase artifact assay, no Dyrk1A, luminescence | shares compounds with Dyrk1A ADPGlo | 1,300 tested, under 10 active | AID 588348 | AC50, µM (series often up to 12 µM);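 active = fitted half-maximal dose AC50 no more than ten times the top valid tested dose, with luminescence dropping as dose rises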
Hits are given with their value; - = inactive; . = no result given. In the library only some 1.4% were active in any assay of this set; here they are far more common.

SMILES	Dyrk1A ADPGlo	ARNT TACC3 PPI	CAL PDZ FP-1	CAL PDZ FP-2	ADP-Glo artifact
Cc1noc(NS(=O)(=O)c2ccc(N/C=C\C(=O)c3ccc(Br)cc3)cc2)c1C	63	-	-	.	-
O=C(C[C@H]1C[C@H]2c3cc(NC(=O)C4CCOCC4)ccc3O[C@H]2[C@@H](CO)O1)NCc1ccncc1	.	-	.	.	.
Cc1cccc(NC(=O)c2cnc3sccn3c2=O)n1	60	-	-	.	-
O=C1NC(=O)/C(=C/c2ccco2)N1	-	-	-	-	.
COC(=O)[C@H]1COC(c2ccc(OCCCO)cc2)=N1	.	-	.	.	.
CCOC(=O)NCCOC(=O)Nc1ccc(Cl)cc1	-	-	-	-	.
CO[C@@H]1CN(C)C(=O)c2ccc(NC(=O)C3CCCC3)cc2OC[C@@H](C)N(S(=O)(=O)c2ccc(Cl)cc2)C[C@H]1C	.	-	.	.	.
COc1ccc(NC(=O)Nc2ccc3c(c2)CC(=O)N([C@@H](C)CO)C[C@H](C)[C@@H](CN(C)Cc2ccc(C(=O)O)cc2)O3)cc1	.	-	.	.	.
Oc1ccc(Nc2nc(-c3ccccc3)nc3ccccc23)cc1	86	-	-	-	-
O=C1C(Cl)=C(N2CCC(C(=O)O)CC2)C(=O)c2ccccc21	61	-	-	-	-
COCCNC(=O)c1ccc2c(c1)nc(C)n2-c1cccc(F)c1	68	-	-	-	-
C[C@@H]1CN([C@H](C)CO)C(=O)c2cc(NC(=O)C3CC3)ccc2O[C@@H]1CN(C)Cc1ccc(-c2ccccc2)cc1	.	-	.	.	.
O=C1CCN2C=Nc3cccc4ccc1c2c34	73	-	-	-	-
CNC[C@H]1Oc2ccc(NS(=O)(=O)c3ccc(C)cc3)cc2C(=O)N([C@@H](C)CO)C[C@H]1C	.	-	.	.	.
N#CCc1nn(-c2ccc(Cl)cc2)c(N)c1C#N	-	-	-	-	.
O=C1[C@H]2[C@H](C=CC[C@H]2C(=O)N2CCOCC2)CCN1Cc1ccccc1	53	.	-	-	-
N#Cc1c(N)n(C2OC(CO)C(O)C2O)c2ncnc(N)c12 (configuration not stated)	95	-	-	-	-
C[C@@H]1CN([C@@H](C)CO)C(=O)Cc2cc(NC(=O)Cc3ccccc3)ccc2O[C@H]1CN(C)C	.	-	.	.	.
O=C(NCCc1ccccc1)C(=O)NC1CCCCC1	-	-	-	-	.
Cc1ccnc(Nc2nc(-c3ccc(O)c(O)c3)cs2)c1	54	-	-	-	-
COc1cc(O)c2c(=O)c3c(O)ccc(O)c3oc2c1	68	-	-	-	-
Cc1nnc2c3ccccc3c(-c3cccs3)nn12	60	-	-	-	-
CN(C)CCNC(=O)c1cccc2nc3cccc(F)c3nc12	.	-	-	-	.
CC1(C)CC(CC(=O)O)CC(C)(C)N1	.	-	-	-	.
C[C@H]1CN([C@@H](C)CO)C(=O)Cc2cc(NS(=O)(=O)c3cccs3)ccc2O[C@H]1CN(C)C	.	-	.	.	.
SMILES	Dyrk1A ADPGlo	ARNT TACC3 PPI	CAL PDZ FP-1	CAL PDZ FP-2	ADP-Glo artifact
CO[C@H]1CN(C)C(=O)c2cc(NC(=O)Nc3cccc(F)c3)ccc2OC[C@@H](C)N(C(C)=O)C[C@H]1C	.	-	.	.	.
Cn1c(=O)n(CCc2ccccc2)c(=O)c2c1nc1n2CCCN1Cc1ccccc1	-	-	-	-	.
COC(=O)NNC(=O)COc1ccc(Cl)cc1	84	-	-	.	-
CN(C)c1ccc(C(CC(=O)c2ccccc2)C2CCCCC2=O)cc1 (configuration not stated)	-	-	-	-	.
C=CCSC1=NC(=O)/C(=C/c2cccs2)S1	76	-	-	.	-
O=C1NC(=O)C(c2ccccc2[N+](=O)[O-])=C1Nc1ccc(O)c(Cl)c1	87	-	-	-	-
O=C(C[C@@H]1CC[C@H](NC(=O)c2ccncc2)[C@@H](CO)O1)NCC1CCCCC1	.	-	.	.	.
CCCC#Cc1cnc2c(c1)C(=O)N([C@H](C)CO)C[C@H](C)[C@@H](CN(C)C)O2	.	-	.	.	.
CN1CCN(C2=C(Cl)C(=O)c3ccccc3C2=O)CC1	56	-	-	-	-
CS(=O)(=O)Nc1ccc(-c2ccc(/C=C3\SC(N)=NC3=O)o2)cc1	84	-	-	-	-
O=C1CN(CC(=O)N2CCCCC2)c2ccccc2O1	-	-	-	-	.
CCOc1ccc(CCNC(=O)Cn2c(-c3nonc3N)nc3ccccc32)cc1OCC	-	-	-	-	.
C[C@@H](O)C#Cc1cnc2c(c1)C(=O)N([C@@H](C)CO)C[C@H](C)[C@@H](CN(C)C(=O)c1ccncc1)O2	.	-	.	.	.
O=c1nc2n(c3sc4c(c13)CCCC4)C(CBr)CS2 (configuration not stated)	51	-	-	-	-
COc1ncnc2c1NC(=O)CS2	-	-	-	-	.
CCCCCC1CC(CC(C)C(=O)Nc2nncs2)C(=O)O1 (configuration not stated)	57	-	-	-	-
CO[C@@H]1CN(C)C(=O)c2ccc(NC(=O)Nc3ccc4c(c3)OCO4)cc2OC[C@@H](C)N(C(C)=O)C[C@H]1C	.	-	.	.	.
COc1ccccc1S(=O)(=O)N(C)C[C@@H]1Oc2cc(C#CCC(C)C)ccc2S(=O)(=O)N([C@@H](C)CO)C[C@@H]1C	.	-	.	.	.
CC(=O)Nc1ccc(/C=C/c2nc3ccccc3o2)cc1	59	-	.	-	-
O=C(Nc1cccc(-c2nn[nH]n2)c1)c1ccc(Cl)s1	76	-	-	-	-
COc1ccc(CN(C)C[C@H]2OCCCC[C@H](C)Oc3ccc(NC(=O)c4ccncc4)cc3C(=O)N([C@@H](C)CO)C[C@H]2C)cc1	.	-	.	.	.
COc1ccc2c(c1)CCc1sc(NC(=O)c3ccco3)nc1-2	68	.	-	.	-
O=C(Cc1ccncc1)NCC[C@@H]1CC[C@@H](NS(=O)(=O)c2ccccc2Cl)[C@H](CO)O1	.	-	.	.	.
O=c1cc[nH]c2c1ccc1cccnc12	81	61	-	-	-
Clc1ccc(C2CC(c3cccs3)n3ncnc3N2)c(Cl)c1 (configuration not stated)	61	-	-	.	-
Cc1cccc(NC(=O)c2cnc3sccn3c2=O)c1	-	-	-	-	.
CN(C)c1cccc(C(=O)OCC(=O)N(Cc2ccccc2)C2CCS(=O)(=O)C2)c1 (configuration not stated)	-	-	-	-	.
O=C(Nc1cccc(-c2nn[nH]n2)c1)c1ccc(Br)s1	92	-	-	-	-
C[C@H](CO)N1C[C@H](C)[C@H](CN(C)S(C)(=O)=O)OCCCC[C@H](C)Oc2ccc(NC(=O)c3ccccc3)cc2C1=O	.	-	.	.	.
NC1=NC(=O)/C(=C/c2cccs2)S1	53	-	-	-	-
